In ChEMBL document CHEMBL1159067, “Benzimidazole- and indole-substituted 1,3'-bipyrrolidine benzamides as histamine H3 receptor antagonists” (Bioorg Med Chem Lett, 2010):
Values after ≈ are worked out from the molar mass of the structure shown. Active and inactive are the calls of the source. No cut-off for these calls is given here.

Tests used:
Histamine H3 receptor [1] = target: Histamine H3 receptor (Homo sapiens, UniProt Q9Y5N1); experiment: Displacement of [3H](R)-alpha-methylhistamine from human cloned histamine H3 receptor expressed in HEK293T cells by liquid scintillation spectrometry; format: cell-based, HEK-293T
Histamine H3 receptor (Homo sapiens, UniProt Q9Y5N1), sequence (Q9Y5N1 whole entry): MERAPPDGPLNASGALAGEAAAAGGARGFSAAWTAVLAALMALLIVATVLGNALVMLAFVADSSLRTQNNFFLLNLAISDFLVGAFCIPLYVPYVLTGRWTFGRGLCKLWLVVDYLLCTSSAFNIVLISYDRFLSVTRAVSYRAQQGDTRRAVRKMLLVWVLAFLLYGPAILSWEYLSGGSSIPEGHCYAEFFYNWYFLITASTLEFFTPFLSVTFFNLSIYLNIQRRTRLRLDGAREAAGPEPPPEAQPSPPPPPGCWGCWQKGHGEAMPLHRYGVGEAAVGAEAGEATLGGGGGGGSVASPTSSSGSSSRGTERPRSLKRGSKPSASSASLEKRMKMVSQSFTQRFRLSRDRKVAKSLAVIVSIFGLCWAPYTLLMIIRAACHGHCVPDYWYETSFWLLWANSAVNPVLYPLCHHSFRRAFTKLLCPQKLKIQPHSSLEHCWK

Histamine H3 receptor [2] = target: Histamine H3 receptor (Rattus norvegicus, UniProt Q9QYN8); experiment: Binding affinity to rat histamine H3 receptor
Histamine H3 receptor (Rattus norvegicus, UniProt Q9QYN8), sequence (Q9QYN8 whole entry): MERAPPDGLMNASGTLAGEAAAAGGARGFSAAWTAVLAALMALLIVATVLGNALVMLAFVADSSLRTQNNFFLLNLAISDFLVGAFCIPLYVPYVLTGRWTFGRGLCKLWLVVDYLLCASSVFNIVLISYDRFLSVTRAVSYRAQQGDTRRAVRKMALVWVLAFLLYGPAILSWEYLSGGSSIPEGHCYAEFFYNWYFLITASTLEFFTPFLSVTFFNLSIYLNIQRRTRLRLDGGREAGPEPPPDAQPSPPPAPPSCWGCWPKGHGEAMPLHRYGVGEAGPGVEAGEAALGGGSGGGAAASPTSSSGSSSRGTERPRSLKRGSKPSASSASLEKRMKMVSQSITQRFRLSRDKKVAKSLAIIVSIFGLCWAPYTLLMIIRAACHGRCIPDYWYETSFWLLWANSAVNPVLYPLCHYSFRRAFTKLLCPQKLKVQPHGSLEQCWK

Rattus norvegicus [3] = experiment: Decrease in (R)-alpha-methylhistamine-induced water intake in rat at 10 mg/kg, ip; format: functional, organism-based; parameters: dose 10 mg/kg
Method in brief: (§1)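 Water intake was induced in rats by the H3R agonist (R)-α-methylhistamine, which acts via central H3R. Antagonist was dosed ip. Significance was p <0.05 versus vehicle and versus (R)-α-methylhistamine alone.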

Rattus norvegicus [4] = experiment: Decrease in (R)-alpha-methylhistamine-induced water intake in rat at 30 mg/kg, ip; format: functional, organism-based; parameters: dose 30 mg/kg; method in brief: as §1
Rattus norvegicus [5] = experiment: Reversal of delay-induced retention deficit behavior in ip dosed rat assessed as differential novel and familiar object recognition; format: functional; details: read-out: MED
Method in brief: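 Rats received test compound ip at 0.1, 0.3, 1 or 3 mg/kg, or vehicle, before the learning trial. Exploration of the novel and familiar objects was then scored. Groups were compared with vehicle, with significance at p <0.03 and p <0.005.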

[6] = Plasma clearance in rat at 2 mg/kg, iv; format: ADME, organism-based; parameters: dose 2 mg/kg, route intravenous
[7] = Volume of distribution at steady state in rat at 2 mg/kg, iv; format: ADME, organism-based; parameters: dose 2 mg/kg, route intravenous; details: in vivo, read-out: Vdss
[8] = Cmax in rat at 10 mg/kg, po; format: ADME, organism-based; parameters: dose 10 mg/kg, route oral; details: in vivo
[9] = Tmax in rat at 10 mg/kg, po; format: ADME, organism-based; parameters: dose 10 mg/kg, route oral; details: in vivo
[10] = AUC in rat at 10 mg/kg, po; format: ADME, organism-based; parameters: dose 10 mg/kg, route oral; details: plasma
[11] = Half life in rat at 10 mg/kg, po; format: ADME, organism-based; parameters: dose 10 mg/kg, route oral; details: in vivo
[12] = Oral bioavailability in rat at 10 mg/kg; format: ADME, organism-based; details: in vivo
[13] = Cmax in rat brain at 30 mg/kg, ip; format: ADME, organism-based; parameters: dose 30 mg/kg, route intraperitoneal
[14] = Cmax in rat plasma at 30 mg/kg, ip; format: ADME, organism-based; parameters: dose 30 mg/kg, route intraperitoneal
[15] = Fraction unbound in rat brain at 30 mg/kg, ip; format: ADME, organism-based; parameters: dose 30 mg/kg, route intraperitoneal
[16] = Tmax in rat brain at 30 mg/kg, ip; format: ADME, organism-based; parameters: dose 30 mg/kg, route intraperitoneal
[17] = Tmax in rat plasma at 30 mg/kg, ip; format: ADME, organism-based; parameters: dose 30 mg/kg, route intraperitoneal
[18] = AUC in rat brain at 30 mg/kg, ip; format: ADME, organism-based; parameters: dose 30 mg/kg, route intraperitoneal
[19] = AUC in rat plasma at 30 mg/kg, ip; format: ADME, organism-based; parameters: dose 30 mg/kg, route intraperitoneal
[20] = Ratio of AUC in rat brain to plasma at 30 mg/kg, ip; format: ADME, organism-based; parameters: dose 30 mg/kg, route intraperitoneal; details: brain and plasma
Method in brief: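 Rats given a single 30 mg/kg intraperitoneal injection. Brain and plasma exposure were measured, with Cmax and Tmax recorded for each. The ratio is brain AUC (h ng/mL) divided by plasma AUC.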

[21] = Permeability by PAMPA; format: ADME; details: read-out: permeability
Method in brief: (§2)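 Passive permeability was measured by PAMPA, or by its blood–brain barrier variant PAMPA–BBB. Each gives effective permeability in units of 10^-6 cm/s.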

[22] = Blood-brain barrier permeability by PAMPA-BBB assay; format: ADME; method in brief: as §2
[23] = Aqueous solubility at pH 3.1; format: physicochemical; details: aqueous medium
[24] = Permeability across apical to basolateral side of human Caco-2 cell membrane; format: ADME, cell-based; details: read-out: permeability
Caco-2 = experiment: Ratio of permeability across basolateral to apical side over apical to basolateral side of human Caco-2 cell membrane
[25] = Cmax in rat brain at 10 mg/kg, ip; format: ADME, organism-based; parameters: dose 10 mg/kg, route intraperitoneal
[26] = Cmax in rat plasma at 10 mg/kg, ip; format: ADME, organism-based; parameters: dose 10 mg/kg, route intraperitoneal
[27] = Fraction unbound in rat brain at 10 mg/kg, ip; format: ADME, organism-based; parameters: dose 10 mg/kg, route intraperitoneal
[28] = Tmax in rat brain at 10 mg/kg, ip; format: ADME, organism-based; parameters: dose 10 mg/kg, route intraperitoneal
[29] = Tmax in rat plasma at 10 mg/kg, ip; format: ADME, organism-based; parameters: dose 10 mg/kg, route intraperitoneal
[30] = AUC in rat brain at 10 mg/kg, ip; format: ADME, organism-based; parameters: dose 10 mg/kg, route intraperitoneal
[31] = AUC in rat plasma at 10 mg/kg, ip; format: ADME, organism-based; parameters: dose 10 mg/kg, route intraperitoneal

Ki (Histamine H3 receptor [1]) [nM]	Papp [21] [×10⁻⁶ cm/s]	pBBB [22] [×10⁻⁶ cm/s]	solubility [23] [µg/mL]	Structure (SMILES)	also measured
235				CN(C)C1CCN(C(=O)c2ccc(Cn3c(-c4ccccn4)nc4ccccc43)cc2)C1 (stereo unspecified)	
65				CN(C)[C@H]1CCN(C(=O)c2ccc(Cn3c(-c4ccccc4)nc4ccccc43)cc2)C1	
2.5	6.5	7	18 (≈ 44.1 µM)	O=C(c1ccc(Cn2ccc3cccc(Cl)c32)cc1)N1CC[C@H](N2CCCC2)C1	Ki (Histamine H3 receptor [2]): 21.7 nM; Activity (Rattus norvegicus [3]): Active; Activity (Rattus norvegicus [4]): Active; minimal effective dose (Rattus norvegicus [5]): 0.3 mg/kg; clearance [6]: 112 mL/min/kg; Vd [7]: 7.3 L/kg; Cmax [8]: 22 ng/mL; Tmax [9]: 1.2 h; AUC [10]: 63 ng·h/mL; half-life [11]: 1.9 h; bioavailability [12]: 5%; Cmax [13]: 16 µM; Cmax [14]: 1090 ng/mL; fraction unbound [15]: 0.035; Tmax [16]: 0.5 h; Tmax [17]: 0.5 h; AUC [18]: 15000 ng·h/mL; AUC [19]: 2180 ng·h/mL; Kp [20]: 6.9
17				Cc1nc2ccccc2n1Cc1ccc(C(=O)N2CCC(N(C)C)C2)cc1 (stereo unspecified)	
130	7.8	8.1	10 (≈ 24.5 µM)	O=C(c1ccc(Cn2ccc3cc(Cl)ccc32)cc1)N1CC[C@H](N2CCCC2)C1	
400				O=C(c1cccc(Cn2cnc3ccccc32)c1)N1CCC(N2CCCC2)C1 (stereo unspecified)	
100	4.4	9.4	> 100	CN(C)C1CCN(C(=O)c2ccc(Cn3c(-c4ccccc4)nc4ccccc43)cc2)C1 (stereo unspecified)	Papp A→B [24]: 84.9 ×10⁻⁶ cm/s; Ratio (Caco-2): 1.3
1200				CN(CCO)C1CCN(C(=O)c2ccc(Cn3c(-c4ccccc4)nc4ccccc43)cc2)C1 (stereo unspecified)	
4000				O=C(c1ccccc1Cn1cnc2ccccc21)N1CCC(N2CCCC2)C1 (stereo unspecified)	
10				O=C(c1ccc(Cn2c(-c3ccccc3)nc3ccccc32)cc1)N1CCC(N2CCCC2)C1 (stereo unspecified)	
15	8.3	9.4	28 (≈ 75 µM)	O=C(c1ccc(Cn2ccc3ccccc32)cc1)N1CC[C@H](N2CCCC2)C1	
390				CN(C)C1CCN(C(=O)c2ccc(Cn3cnc4ccccc43)cc2)C1 (stereo unspecified)	
150	7.3	8.6	13 (≈ 31.9 µM)	O=C(c1ccc(Cn2ccc3ccc(Cl)cc32)cc1)N1CC[C@H](N2CCCC2)C1	
440				CN(C)[C@@H]1CCN(C(=O)c2ccc(Cn3c(-c4ccccc4)nc4ccccc43)cc2)C1	
	0.3	4	32 (≈ 82.4 µM)	Cc1nc2ccccc2n1Cc1ccc(C(=O)N2CC[C@H](N3CCCC3)C2)cc1	
	0.3	3.7	51 (≈ 136 µM)	O=C(c1ccc(Cn2cnc3ccccc32)cc1)N1CC[C@H](N2CCCC2)C1	clearance [6]: 56 mL/min/kg; Vd [7]: 3.6 L/kg; Cmax [8]: 1750 ng/mL; Tmax [9]: 0.4 h; AUC [10]: 2740 ng·h/mL; half-life [11]: 1.3 h; bioavailability [12]: 93%; Cmax [25]: 0.245 µM; Cmax [26]: 388 ng/mL; fraction unbound [27]: 0.138; Tmax [28]: 1 h; Tmax [29]: 1 h; AUC [30]: 231 ng·h/mL; AUC [31]: 1040 ng·h/mL
91				CCN(C)C1CCN(C(=O)c2ccc(Cn3c(-c4ccccc4)nc4ccccc43)cc2)C1 (stereo unspecified)	
